Laboratory results taken from ChEMBL document CHEMBL1131449, “4-(trans-4-Methylcyclohexyl)-4-oxobutyric acid (JTT-608). A new class of antidiabetic agent” (1998).
Activity calls are given as the source filed them. The rule behind the calls is not given here.

What was measured:
Rattus norvegicus [1] = test: Percent decrease of hyperglycemia at 30 min after glucose loading(1 g/kg ip) relative to vehicle control in rats at dose 100 mg/kg po; assay type: functional, organism-based; design: dose 100 mg/kg
Summary of the method: (§1)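 Normal rats, groups of four to six, fasted 16 h. Glucose given 1 g/kg ip, with oral vehicle or compound. Tail-vein blood glucose measured by the hexokinase method. Value is % reduction of hyperglycemia 30 min after the glucose load versus vehicle control. Dunnett's two-tailed test used.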

Rattus norvegicus [2] = test: Percent decrease of hyperglycemia at 30 min after glucose loading(1 g/kg ip) relative to vehicle control in rats at dose 100 mg/kg po.; assay type: functional; design: scale not given: the % may be the effect or the level left; summary of the method: as §1
Rattus norvegicus [3] = test: Percent decrease of hyperglycemia at 30 min after glucose loading(1 g/kg ip) relative to vehicle control in rats at dose 30 mg/kg po; assay type: functional, organism-based; design: dose 30 mg/kg; summary of the method: as §1
Rattus norvegicus [4] = test: Hypoglycemic activity in fasting rats at a dose of 30 mg/kg po; assay type: functional, organism-based; design: dose 30 mg/kg
Summary of the method: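 Normal rats, groups of four or five, fasted 16 h, then given vehicle or compound by mouth. Tail-vein blood sampled over 4 h for glucose (hexokinase method) and insulin (two-antibody radioimmunoassay). Comparison to vehicle control by Dunnett's two-tailed test.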

Rattus norvegicus [5] = test: Percent decrease of hyperglycemia at 30 min after glucose loading(1 g/kg ip) relative to vehicle control in rats at dose 10 mg/kg po; assay type: functional, organism-based; design: dose 10 mg/kg; summary of the method: as §1
Rattus norvegicus [6] = test: Percent decrease of hyperglycemia at 30 min after glucose loading(1 g/kg ip) relative to vehicle control in rats at dose 30 mg/kg po.; assay type: functional; design: scale not given: the % may be the effect or the level left; summary of the method: as §1
Rattus norvegicus [7] = test: Percent decrease of hyperglycemia at 30 min after glucose loading(1 g/kg ip) relative to vehicle control in rats at dose 10 mg/kg po.; assay type: functional; design: scale not given: the % may be the effect or the level left; summary of the method: as §1
Rattus norvegicus [8] = test: Percent decrease of hyperglycemia at 30 min after glucose loading(1 g/kg ip) relative to vehicle control in rats at dose 1 mg/kg po; assay type: functional, organism-based; design: dose 1 mg/kg; summary of the method: as §1
Rattus norvegicus [9] = test: Percent decrease of hyperglycemia at 30 min after glucose loading(1 g/kg ip) relative to vehicle control in rats at dose 3 mg/kg po.; assay type: functional; design: scale not given: the % may be the effect or the level left; summary of the method: as §1

CC[C@H]1CC[C@H](C(=O)CCC(=O)O)CC1
Effect (Rattus norvegicus [1]): inactive

CC1(C)CCC(C(=O)CCC(=O)O)CC1
Effect (Rattus norvegicus [2]): 34% | Effect (Rattus norvegicus [3]): inactive

C[C@H]1CC[C@H](S(=O)(=O)CCC(=O)O)CC1
Effect (Rattus norvegicus [1]): inactive

C[C@H]1CC[C@H](C(=O)NCC(=O)O)CC1
Effect (Rattus norvegicus [1]): inactive

C[C@H]1CC[C@H](CCCC(=O)O)CC1
Effect (Rattus norvegicus [1]): inactive

O=C(O)CCC(=O)C1CCCCCC1
Effect (Rattus norvegicus [1]): inactive

CC1CCCC(C(=O)CCC(=O)O)C1 (centres undefined)
Effect (Rattus norvegicus [2]): 37% | Effect (Rattus norvegicus [3]): inactive

C[C@H]1CC[C@H](C(=O)CCCC(=O)O)CC1
Effect (Rattus norvegicus [1]): inactive

CC(=O)CCC(=O)[C@H]1CC[C@H](C)CC1
Effect (Rattus norvegicus [4]): inactive | Effect (Rattus norvegicus [2]): 31% | Effect (Rattus norvegicus [5]): inactive | Effect (Rattus norvegicus [6]): 30%

C[C@H]1CC[C@@H](C(=O)CCC(=O)O)CC1
Effect (Rattus norvegicus [4]): inactive | Effect (Rattus norvegicus [2]): 44% | Effect (Rattus norvegicus [5]): inactive | Effect (Rattus norvegicus [6]): 32%

C[C@H]1CC[C@H]([S+]([O-])CCC(=O)O)CC1 (some centres undefined)
Effect (Rattus norvegicus [1]): inactive

CC1CCCCC1C(=O)CCC(=O)O (centres undefined)
Effect (Rattus norvegicus [1]): inactive

C[C@H]1CC[C@H](C(=O)CCC(N)=O)CC1
Effect (Rattus norvegicus [4]): inactive | Effect (Rattus norvegicus [2]): 47% | Effect (Rattus norvegicus [5]): inactive | Effect (Rattus norvegicus [6]): 27%

C[C@H]1CC[C@H](C(=O)CCC(=O)O)CC1
Effect (Rattus norvegicus [4]): inactive | Effect (Rattus norvegicus [2]): 65% | Effect (Rattus norvegicus [7]): 32% | Effect (Rattus norvegicus [8]): inactive | Effect (Rattus norvegicus [9]): 24% | Effect (Rattus norvegicus [6]): 41%

CC1(C(=O)CCC(=O)O)CCCCC1
Effect (Rattus norvegicus [2]): 28% | Effect (Rattus norvegicus [3]): inactive

O=C(O)CCC(=O)C1CCCC1
Effect (Rattus norvegicus [1]): inactive

CCC[C@H]1CC[C@H](C(=O)CCC(=O)O)CC1
Effect (Rattus norvegicus [1]): inactive

O=C(O)CCC(=O)C1CCCCC1
Effect (Rattus norvegicus [4]): inactive | Effect (Rattus norvegicus [2]): 26% | Effect (Rattus norvegicus [5]): inactive | Effect (Rattus norvegicus [6]): 27%

C[C@H]1CC[C@H](C(=O)OCC(=O)O)CC1
Effect (Rattus norvegicus [1]): inactive
